Starred links: 1 amine or outer side, 2 acyl side, 3 side chain; linkers in the order of their positions; H or OH if unused. Non-standard residues stand in square brackets, D forms with d. Residues, ends and D or L forms follow the SMILES beside them. *: point of attachment. X1 = CC(C)C[C@H](N[*:1])[C@@H](O)C[C@H](C(=O)[*:2])C(C)C; Boc = CC(C)(C)OC(=O)*
Assays:
[1] = target: T1, Renin (Homo sapiens, UniProt P00797); assay: In vitro for inhibitory activity against human renin
T1 sequence (P00797 whole entry): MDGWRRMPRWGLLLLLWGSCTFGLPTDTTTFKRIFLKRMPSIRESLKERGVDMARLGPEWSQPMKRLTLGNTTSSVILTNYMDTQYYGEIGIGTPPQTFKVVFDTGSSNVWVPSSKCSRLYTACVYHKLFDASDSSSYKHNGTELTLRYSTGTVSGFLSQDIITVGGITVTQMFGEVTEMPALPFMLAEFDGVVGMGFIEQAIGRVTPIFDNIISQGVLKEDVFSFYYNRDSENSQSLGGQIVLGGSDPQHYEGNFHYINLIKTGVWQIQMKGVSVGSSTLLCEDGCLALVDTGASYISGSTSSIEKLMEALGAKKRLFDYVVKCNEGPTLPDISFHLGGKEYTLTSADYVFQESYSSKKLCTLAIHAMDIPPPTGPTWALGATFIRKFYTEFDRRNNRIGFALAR
Outline: (§1)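 Endogenous renin and angiotensinogen in human EDTA plasma; incubation mixture of 76 mM maleate pH 5.5, 7.2 mM EDTA, 1% DMSO, 8.3 mM 8-hydroxyquinoline; 2 h at 37 °C, then on ice; angiotensin I measured by radioimmunoassay. At least three inhibitor concentrations bracketing the IC50; IC50 calculated from percent inhibition.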

[2] = target: T2, Cathepsin D (Bos taurus, UniProt P80209); assay: In vitro inhibitory activity against bovine Cathepsin D
T2 sequence (P80209 whole entry): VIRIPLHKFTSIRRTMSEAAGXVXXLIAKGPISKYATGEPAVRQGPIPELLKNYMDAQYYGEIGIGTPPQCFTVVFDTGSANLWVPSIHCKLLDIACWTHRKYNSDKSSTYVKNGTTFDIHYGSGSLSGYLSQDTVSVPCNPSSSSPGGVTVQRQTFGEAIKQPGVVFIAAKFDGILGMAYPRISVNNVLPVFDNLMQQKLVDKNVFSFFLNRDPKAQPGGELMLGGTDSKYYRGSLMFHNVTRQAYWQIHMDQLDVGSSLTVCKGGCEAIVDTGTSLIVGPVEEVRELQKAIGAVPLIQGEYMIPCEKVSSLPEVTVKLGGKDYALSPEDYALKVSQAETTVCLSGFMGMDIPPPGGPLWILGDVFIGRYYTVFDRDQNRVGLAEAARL
Outline: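 Bovine cathepsin D (100 munits) acting on hemoglobin at pH 3.2, 20 min, 37 °C. TCA-soluble peptides released were read by absorbance at 280 nm; IC50 taken as the concentration giving 50% inhibition of peptide liberation.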

[3] = target: Pepsin A (Sus scrofa, UniProt P00791); assay: In vitro inhibitory activity against porcine Pepsin.
Sequence of Pepsin A (P00791 whole entry): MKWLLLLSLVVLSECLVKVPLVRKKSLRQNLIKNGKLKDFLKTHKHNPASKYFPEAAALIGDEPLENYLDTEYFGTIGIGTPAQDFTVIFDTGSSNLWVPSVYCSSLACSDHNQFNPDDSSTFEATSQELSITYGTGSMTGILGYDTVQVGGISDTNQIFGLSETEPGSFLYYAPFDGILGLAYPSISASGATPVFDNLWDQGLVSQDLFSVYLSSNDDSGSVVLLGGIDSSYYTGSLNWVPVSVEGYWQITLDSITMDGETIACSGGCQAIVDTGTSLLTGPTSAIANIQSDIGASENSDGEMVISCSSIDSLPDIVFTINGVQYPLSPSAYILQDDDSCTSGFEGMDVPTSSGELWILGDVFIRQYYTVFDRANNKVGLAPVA
Outline: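 Porcine pepsin (20 units) digesting hemoglobin at pH 1.8, 10 min, 35.5 °C. Released TCA-soluble peptides measured at 280 nm; IC50 is the concentration halving peptide liberation.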

[4] = Plasma renin activity change in salt depleted cynomolgus monkeys.; type: functional, Cercopithecidae
Outline: (§2)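 Cynomolgus monkeys salt-depleted with furosemide 2 mg/kg im daily from 4 days before the experiment; haloperidol 0.3 mg/kg im for sedation on the test day. Conscious chair-restrained animals; systolic pressure by tail-cuff every 5 min, stabilized before dosing. Single oral 30 mg/kg dose, n = 4; PRA from blood samples. Change from T = 0 baseline, mean ± SE.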

[5] = Plasma renin activity change in salt depleted cynomolgus monkeys after 180 minutes, administration of the compound.; type: functional, Cercopithecidae; outline: as §2
[6] = Partition coefficient (logP); type: physicochemical; conditions: octanol/water
Outline: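 Octanol/water partition coefficient measured at pH 7.4.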

[7] = target: T1, Renin; assay: Compound was tested in vitro for inhibitory activity against human renin; outline: as §1
[8] = Systolic blood pressure change in salt depleted cynomolgus monkeys.; type: functional, Cercopithecidae; outline: as §2
[9] = Duration of Systolic blood pressure decrease in salt depleted cynomolgus monkeys.; type: functional, Cercopithecidae; outline: as §2
[10] = target: T1, Renin; assay: The compound was tested in vitro for inhibitory activity against human renin; outline: as §1

Row | SMILES | IC50 [1] | IC50 [2] | IC50 [3] | other results
1 | CC[C@H](C)[C@H](NC(=O)[C@@H](C[C@H](O)[C@H](CC(C)C)NC(=O)CNC(=O)[C@H](Cc1ccccc1)NC(=O)OC(C)(C)C)C(C)C)C(=O)NCc1cnc(C)nc1N | 0.0054 µM | 3.9 µM | 1.4 µM | 
2 | CC[C@H](C)[C@H](NC(=O)C[C@H](O)[C@H](CC1CCCCC1)NC(=O)CCNC(=O)[C@H](Cc1ccccc1)NC(=O)N1CCOCC1)C(=O)NCc1cnc(C)nc1N | 0.00028 µM | > 10 µM | > 10 µM | 
3 | CC[C@H](C)[C@H](NC(=O)C[C@H](O)[C@H](CC1CCCCC1)NC(=O)CCNC(=O)[C@H](Cc1ccccc1)NC(=O)N1CCC(N(C)C)CC1)C(=O)NCc1cnc(C)nc1N | 0.00058 µM | 10 µM | > 10 µM | 
4 | CC[C@H](C)[C@H](NC(=O)[C@@H](C[C@H](O)[C@H](CC(C)C)NC(=O)CCNC(=O)[C@H](Cc1ccccc1)NC(=O)OC(C)(C)C)C(C)C)C(=O)NCc1cnc(C)nc1N | 0.0041 µM | 4.7 µM | 0.83 µM | 
5 | CC[C@H](C)[C@H](NC(=O)C[C@H](O)[C@H](CC1CCCCC1)NC(=O)CSC[C@@H](O)[C@H](Cc1ccccc1)NC(=O)OC(C)(C)C)C(=O)NCc1cnc(C)nc1N | 0.0055 µM | 73 µM | > 100 µM | 
6 | CC[C@H](C)[C@H](NC(=O)[C@@H](C[C@H](O)[C@H](CC(C)C)NC(=O)CCC(=O)[C@H](Cc1ccccc1)NC(=O)OC(C)(C)C)C(C)C)C(=O)NCc1cnc(C)nc1N |  | 8 µM | 12 µM | IC50 [7]: 0.0051 µM
7 | CC[C@H](C)[C@H](NC(=O)C[C@H](O)[C@H](CC1CCCCC1)NC(=O)CSC[C@H](O)[C@H](Cc1ccccc1)NC(=O)OC(C)(C)C)C(=O)NCc1cnc(C)nc1N | 0.0063 µM | > 100 µM | > 100 µM | 
8 | CC[C@H](C)[C@H](NC(=O)C[C@H](O)[C@H](CC1CCCCC1)NC(=O)CCNC(=O)[C@H](Cc1ccccc1)NC(=O)CCCCCN)C(=O)NCc1cnc(C)nc1N | 0.0045 µM | > 10 µM | > 10 µM | 
9 | CC[C@H](C)[C@H](NC(=O)C[C@H](O)[C@H](CC1CCCCC1)NC(=O)CCNC(=O)[C@@H](Cc1ccccc1)NC(=O)CC(C)(C)N)C(=O)NCc1cnc(C)nc1N | 0.0018 µM | > 10 µM | > 10 µM | 
10 | CC[C@H](C)[C@H](NC(=O)C[C@H](O)[C@H](CC1CCCCC1)NC(=O)CCNC(=O)[C@@H](Cc1ccccc1)NC(=O)N1CCC(C(=O)O)CC1)C(=O)NCc1cnc(C)nc1N | 0.00115 µM | > 10 µM | > 10 µM | 
11 | CC[C@H](C)[C@H](NC(=O)C[C@H](O)[C@H](CC1CCCCC1)NC(=O)CC[C@@H](O)[C@H](Cc1ccccc1)NC(=O)OC(C)(C)C)C(=O)NCc1cnc(C)nc1N | 0.0012 µM | > 10 µM | 10 µM | 
12 | CC[C@H](C)[C@H](NC(=O)C[C@H](O)[C@H](Cc1ccccc1)NC(=O)[C@H](Cc1c[nH]cn1)NC(=O)[C@H](Cc1ccccc1)NC(=O)OC(C)(C)C)C(=O)NCc1cccnc1 | 0.0029 µM | 5.8 µM | > 10 µM | 
13 | CC[C@H](C)[C@H](NC(=O)[C@@H](C[C@H](O)[C@H](CC(C)C)NC(=O)CSCC(=O)[C@H](Cc1ccccc1)NC(=O)OC(C)(C)C)C(C)C)C(=O)NCc1cnc(C)nc1N | 0.0054 µM | 8.8 µM | 6 µM | 
14 | CC[C@H](C)[C@H](NC(=O)C[C@H](O)[C@H](CC1CCCCC1)NC(=O)CC[C@H](O)[C@H](Cc1ccccc1)NC(=O)OC(C)(C)C)C(=O)NCc1cnc(C)nc1N | 0.0042 µM | > 10 µM | > 10 µM | 
15 | CCOC(=O)C1CCN(C(=O)N[C@@H](Cc2ccccc2)C(=O)NCCC(=O)N[C@@H](CC2CCCCC2)[C@@H](O)CC(=O)N[C@H](C(=O)NCc2cnc(C)nc2N)[C@@H](C)CC)CC1 | 0.00041 µM | 3.15 µM | 4.2 µM | 
16 | CC[C@H](C)[C@H](NC(=O)C[C@H](O)[C@H](CC1CCCCC1)NC(=O)CCNC(=O)[C@H](Cc1ccccc1)NC(=O)CCC[N+](C)(C)C)C(=O)NCc1cnc(C)nc1N.[Cl-] | 0.008 µM | > 10 µM | > 10 µM | Change [8]: -10.6%; Duration [9]: > 130 min; Change [4]: -83.2%; Change [5]: -78.3%; logP [6]: 1.53
17 | CC[C@H](C)[C@H](NC(=O)C[C@H](O)[C@H](CC1CCCCC1)NC(=O)CCNC(=O)[C@H](Cc1ccccc1)NC(=O)N1CCC(NC(=O)OC(C)(C)C)CC1)C(=O)NCc1cnc(C)nc1N | 0.00065 µM | 5.9 µM | > 10 µM | 
18 | CC[C@H](C)[C@H](NC(=O)C[C@H](O)[C@H](CC1CCCCC1)NC(=O)CCNC(=O)[C@H](Cc1ccccc1)NC(=O)N1CCC(N)CC1)C(=O)NCc1cnc(C)nc1N.Cl.Cl | 0.00076 µM | 8.5 µM | > 10 µM | Change [8]: -24.7%; Duration [9]: >180 min; Change [4]: -90.5%; Change [5]: -89.3%; logP [6]: 1.83
19 | CC[C@H](C)[C@H](NC(=O)C[C@H](O)[C@H](CC1CCCCC1)NC(=O)CCNC(=O)[C@@H](N)Cc1ccccc1)C(=O)NCc1cnc(C)nc1N | 0.0195 µM | > 10 µM | > 10 µM | 
20 | CC[C@H](C)[C@H](NC(=O)[C@@H](C[C@H](O)[C@H](CC(C)C)NC(=O)[C@H](Cc1c[nH]cn1)NC(=O)[C@H](Cc1ccccc1)NC(=O)OC(C)(C)C)C(C)C)C(=O)N[C@@H](Cc1c[nH]cn1)C(=O)O (Boc-FH[X1]IH-OH) |  |  |  | IC50 [10]: 0.0024 µM

Now from value to molecule, other results behind:

Row | IC50 [1] | IC50 [2] | IC50 [3] | SMILES | other results
21 | 0.00053 µM | 0.028 µM | 0.95 µM | CC[C@H](C)[C@H](NC(=O)C[C@H](O)[C@H](CC1CCCCC1)NC(=O)[C@H](C)NC(=O)[C@H](Cc1ccccc1)NC(=O)OC(C)(C)C)C(=O)NCc1cnc(C)nc1N | 
22 | 0.0025 µM | 13 µM | 38.5 µM | CC[C@H](C)[C@H](NC(=O)C[C@H](O)[C@@H](CC1CCCCC1)NC(=O)CNC(=O)[C@@H](Cc1ccccc1)NC(=O)OC(C)(C)C)C(=O)NCc1cnc(C)nc1N | 
23 | 0.24 µM | > 10 µM | > 10 µM | CC[C@H](C)[C@H](NC(=O)C[C@H](O)[C@H](CC1CCCCC1)NC(=O)CS(=O)(=O)CC(=O)[C@H](Cc1ccccc1)NC(=O)OC(C)(C)C)C(=O)NCc1cnc(C)nc1N | 
24 | 0.0028 µM | 6.5 µM | 40 µM | CC[C@H](C)[C@H](NC(=O)C[C@H](O)[C@@H](CC1CCCCC1)NC(=O)CNC(=O)[C@@H](Cc1ccccc1)NC(=O)OC(C)(C)C)C(=O)NCc1cccnc1 | 
25 | 0.0015 µM | 7.9 µM | 18.5 µM | CC[C@H](C)[C@H](NC(=O)C[C@H](O)[C@@H](CC1CCCCC1)NC(=O)CCNC(=O)[C@@H](Cc1ccccc1)NC(=O)OC(C)(C)C)C(=O)NCc1cnc(C)nc1N | Change [4]: -25.1%; Change [5]: -21.6%; logP [6]: 2.88
26 | 0.07 µM | > 10 µM | > 10 µM | CC[C@H](C)[C@H](NC(=O)C[C@H](O)[C@H](CC1CCCCC1)NC(=O)C[S+]([O-])CC(=O)[C@H](Cc1ccccc1)NC(=O)OC(C)(C)C)C(=O)NCc1cnc(C)nc1N (stereo partly drawn) | 
27 | 0.0285 µM | 3.2 µM | > 10 µM | CC[C@H](C)[C@H](NC(=O)C[C@H](O)[C@@H](CC1CCCCC1)NC(=O)CCCNC(=O)[C@@H](Cc1ccccc1)NC(=O)OC(C)(C)C)C(=O)NCc1cnc(C)nc1N | 
28 |  | 28 µM | 53 µM | CC[C@H](C)[C@H](NC(=O)C[C@H](O)[C@H](CC1CCCCC1)NC(=O)CSCC(=O)[C@H](Cc1ccccc1)NC(=O)OC(C)(C)C)C(=O)NCc1cnc(C)nc1N | IC50 [7]: 0.0021 µM
29 | 0.0085 µM | > 10 µM | > 10 µM | CC[C@H](C)[C@H](NC(=O)C[C@H](O)[C@H](CC1CCCCC1)NC(=O)CCC(=O)[C@H](Cc1ccccc1)NC(=O)OC(C)(C)C)C(=O)NCc1cnc(C)nc1N | 
